The target of data set [1] is Histone deacetylase 3 (Homo sapiens) (UniProt O15379). As to the kind of experiment: Inhibition of HDAC3 in human HL-60 cells assessed as increase in Ac-H3 level at 0.5 to 8 uM incubated for 24 hrs by Western blot analysis. The data set is classed as cell-based. The settings on record: dose 0.5-8 µM. The procedure, abridged:
(§1)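 Compound given to HL-60 cells for 24 h at the stated concentrations, then lysed. Acetyl-histone H3 and acetyl-α-tubulin levels were read by Western blot, with total H3, α-tubulin or β-actin as references.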

Data set [2] deals with HL-60. As to the kind of experiment: Induction of apoptosis in human HL60 cells assessed as necrotic cells at 4 uM incubated for 24 hrs by propidium iodide and annexin-V FITC staining based FACS analysis (reference value: 0.5 %). The data set is classed as functional. (Flow cytometry measures light scatter and fluorescence of single cells or particles in a stream.)
Data set [3] has as its target T1, Protein deacetylase HDAC6 (Homo sapiens) (UniProt Q9UBN7).
T1 sequence (whole entry): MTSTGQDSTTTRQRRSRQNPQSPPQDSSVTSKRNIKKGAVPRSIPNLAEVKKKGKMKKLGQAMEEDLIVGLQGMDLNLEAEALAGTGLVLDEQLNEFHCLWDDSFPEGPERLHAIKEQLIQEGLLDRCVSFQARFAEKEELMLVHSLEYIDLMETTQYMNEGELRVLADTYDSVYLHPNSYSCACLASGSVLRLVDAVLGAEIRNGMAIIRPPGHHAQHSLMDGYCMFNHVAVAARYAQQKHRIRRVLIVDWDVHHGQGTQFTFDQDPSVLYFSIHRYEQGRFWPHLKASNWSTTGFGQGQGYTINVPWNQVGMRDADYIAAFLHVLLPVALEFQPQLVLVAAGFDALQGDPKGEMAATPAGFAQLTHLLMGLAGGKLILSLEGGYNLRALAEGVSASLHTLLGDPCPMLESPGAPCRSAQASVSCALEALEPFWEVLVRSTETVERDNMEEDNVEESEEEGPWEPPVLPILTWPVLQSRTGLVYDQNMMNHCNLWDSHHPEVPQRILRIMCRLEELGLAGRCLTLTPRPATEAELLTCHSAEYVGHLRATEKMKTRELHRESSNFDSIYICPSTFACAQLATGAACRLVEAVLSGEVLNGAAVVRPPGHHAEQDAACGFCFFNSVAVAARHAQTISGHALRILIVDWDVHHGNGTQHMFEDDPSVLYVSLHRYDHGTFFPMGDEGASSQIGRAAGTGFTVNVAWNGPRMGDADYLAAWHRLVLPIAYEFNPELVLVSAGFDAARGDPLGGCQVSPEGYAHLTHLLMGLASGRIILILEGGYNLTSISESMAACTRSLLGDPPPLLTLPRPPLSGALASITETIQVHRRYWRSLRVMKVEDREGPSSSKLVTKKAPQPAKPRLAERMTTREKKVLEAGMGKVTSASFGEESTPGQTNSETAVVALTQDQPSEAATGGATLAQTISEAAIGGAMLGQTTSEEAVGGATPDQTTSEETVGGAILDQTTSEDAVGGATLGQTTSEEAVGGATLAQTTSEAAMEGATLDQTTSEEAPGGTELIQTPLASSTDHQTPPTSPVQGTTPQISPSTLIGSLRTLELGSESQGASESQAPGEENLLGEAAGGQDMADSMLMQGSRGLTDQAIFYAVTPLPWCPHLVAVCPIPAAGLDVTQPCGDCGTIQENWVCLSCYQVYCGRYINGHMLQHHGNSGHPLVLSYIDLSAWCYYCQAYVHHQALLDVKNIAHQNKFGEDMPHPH
Briefly: Inhibition of HDAC6 in human HL-60 cells assessed as increase in acetylated alpha tubulin level at 0.5 to 8 uM after 24 hrs by Western blot analysis. The data set is classed as cell-based. The settings on record: dose 0.5-8 µM. The procedure, abridged: as §1
(In general: A western blot detects proteins with antibodies after separation by electrophoresis.)

Data set [4] relates to HL-60. Briefly: Induction of apoptosis in human HL-60 cells assessed as cleavage of caspase-8 at 0.5 to 8 uM after 24 hrs Western blot analysis. The data set is classed as functional, cell-based. The note with it: dose 0.5-8 µM. The essentials:
(§2)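 HL-60 cells were treated for 24 h at the indicated concentrations, then analysed by Western blot. Blots were probed for cleavage of PARP and caspase-3, -8 and -9. Ac-H3, Ac-α-tubulin and β-actin were also detected, with β-actin as the loading reference.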

Data set [5] has as its system HL-60. Briefly: Induction of apoptosis in human HL-60 cells assessed as early apoptotic cells at 4 uM incubated for 24 hrs by propidium iodide and annexin-V FITC staining based FACS analysis (reference value: 2.9 %). It is filed as functional.
Data set [6] deals with HL-60. As to the kind of experiment: Induction of apoptosis in human HL-60 cells assessed as necrotic cells at 2 uM incubated for 24 hrs by propidium iodide and annexin-V FITC staining based FACS analysis (reference value: 0.5 %). It is filed as functional.
For data set [7], the target named is T2, Histone deacetylase 1 (Homo sapiens, UniProt Q13547). As to the kind of experiment: Inhibition of HDAC1 in human HL-60 cells assessed as increase in Ac-H3 level at 0.5 to 8 uM incubated for 24 hrs by Western blot analysis. The note with it: dose 0.5-8 µM. The data set is classed as cell-based. The essentials:
as §1

Data set [8] concerns HL-60. Briefly: Induction of apoptosis in human HL60 cells assessed as viable cells at 2 uM incubated for 24 hrs by propidium iodide and annexin-V FITC staining based FACS analysis (reference value: 92.05 %). It is filed as functional. The note with it: read-out: Activity.
In data set [9] the test system is HL-60. As to the kind of experiment: Induction of apoptosis in human HL-60 cells assessed as early apoptotic cells at 2 uM incubated for 24 hrs by propidium iodide and annexin-V FITC staining based FACS analysis (reference value: 2.9 %). It is filed as functional.
The nature of data set [10]: Toxicity in mouse LL/2 cells inoculated C57BL/6J mouse assessed as effect on body weight by measuring initial body weight at 100 mg/kg, ip administered for 12 days and measured for every 2 days (reference value: 18.6 +/- 0.8 g). The settings on record: in vivo, 288 h, time 12 day. The data set is classed as organism-based.
The subject of data set [11] is HL-60. As to the kind of experiment: Induction of apoptosis in human HL-60 cells assessed as late apoptotic cells at 4 uM incubated for 24 hrs by propidium iodide and annexin-V FITC staining based FACS analysis (reference value: 4.2 %). The data set is classed as functional.
In data set [12] the test system is HL-60. As to the kind of experiment: Induction of apoptosis in human HL-60 cells assessed as late apoptotic cells at 2 uM incubated for 24 hrs by propidium iodide and annexin-V FITC staining based FACS analysis (reference value: 4.2 %). The data set is classed as functional.
For data set [13], the system named is HL-60. Briefly: Induction of apoptosis in human HL-60 cells assessed as cleavage of caspase-3 at 0.5 to 8 uM after 24 hrs Western blot analysis. The data set is classed as functional, cell-based. The note with it: dose 0.5-8 µM. The essentials:
as §2

In data set [14] the test system is HL-60. Briefly: Induction of apoptosis in human HL-60 cells assessed as early apoptotic cells at 1 uM incubated for 24 hrs by propidium iodide and annexin-V FITC staining based FACS analysis (reference value: 2.8 %). The data set is classed as functional.
Data set [15] relates to HL-60. Briefly: Induction of apoptosis in human HL-60 cells assessed as late apoptotic cells at 2 uM incubated for 24 hrs by propidium iodide and annexin-V FITC staining based FACS analysis (reference value: 4.8 %). It is filed as functional.
In data set [16] the test system is HL-60. Briefly: Induction of apoptosis in human HL-60 cells assessed as cleavage of PARP at 0.5 to 2 uM after 24 hrs Western blot analysis. It is filed as functional, cell-based. The note with it: dose 0.5-2 µM. The essentials:
as §2

The subject of data set [17] is HL-60. As to the kind of experiment: Induction of apoptosis in human HL-60 cells assessed as cleavage of caspase-3 at 0.5 to 2 uM after 24 hrs Western blot analysis. The data set is classed as functional, cell-based. The settings on record: dose 0.5-2 µM. The essentials:
as §2

For data set [18], the target named is Histone deacetylase 3 (Homo sapiens) (UniProt O15379). Briefly: Inhibition of HDAC3 in human HL-60 cells assessed as increase in Ac-H3 level at 0.5 to 2 uM incubated for 24 hrs by Western blot analysis. The data set is classed as cell-based. The settings on record: dose 0.5-2 µM. The essentials:
as §1

For data set [19], the target named is T2, Histone deacetylase 1. As to the kind of experiment: Inhibition of HDAC1 in human HL-60 cells assessed as increase in Ac-H3 level at 0.5 to 2 uM incubated for 24 hrs by Western blot analysis. It is filed as cell-based. The settings on record: dose 0.5-2 µM. The essentials:
as §1

The structures appear in SMILES notation. The source made the active and inactive calls. The rule behind the calls is not given here.

T2 sequence (Q13547 whole entry): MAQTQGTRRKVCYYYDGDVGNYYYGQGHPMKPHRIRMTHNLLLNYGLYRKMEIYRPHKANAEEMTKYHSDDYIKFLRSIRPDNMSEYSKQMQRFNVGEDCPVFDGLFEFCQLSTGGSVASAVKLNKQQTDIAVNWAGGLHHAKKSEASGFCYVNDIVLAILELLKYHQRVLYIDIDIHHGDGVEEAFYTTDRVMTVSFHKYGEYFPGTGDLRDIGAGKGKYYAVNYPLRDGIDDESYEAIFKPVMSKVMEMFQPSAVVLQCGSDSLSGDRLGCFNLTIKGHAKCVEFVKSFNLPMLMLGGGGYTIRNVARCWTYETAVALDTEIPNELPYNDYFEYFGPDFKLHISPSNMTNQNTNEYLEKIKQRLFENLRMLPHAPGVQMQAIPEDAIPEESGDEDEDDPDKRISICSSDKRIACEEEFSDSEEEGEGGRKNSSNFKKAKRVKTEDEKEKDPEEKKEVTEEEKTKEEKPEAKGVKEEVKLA
Sequence of Histone deacetylase 3 (Homo sapiens) (O15379 whole entry): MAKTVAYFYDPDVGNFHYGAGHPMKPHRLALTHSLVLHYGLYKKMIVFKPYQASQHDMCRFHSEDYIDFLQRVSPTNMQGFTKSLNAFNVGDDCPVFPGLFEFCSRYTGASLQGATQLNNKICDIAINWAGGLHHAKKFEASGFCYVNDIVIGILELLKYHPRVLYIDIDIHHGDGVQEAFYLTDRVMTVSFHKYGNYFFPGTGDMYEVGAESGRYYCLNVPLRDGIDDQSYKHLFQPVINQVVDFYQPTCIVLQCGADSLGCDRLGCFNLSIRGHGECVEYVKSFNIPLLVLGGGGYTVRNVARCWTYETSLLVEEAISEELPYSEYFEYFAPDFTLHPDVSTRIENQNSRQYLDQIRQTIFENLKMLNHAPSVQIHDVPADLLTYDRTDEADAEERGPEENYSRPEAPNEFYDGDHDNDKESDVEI

On to `O=C(NCCS)/C(Cc1ccc(O)c(Br)c1)=N/O`, for which the inhibition result (in data set [1]; at Histone deacetylase 1 [7]) was “Active” throughout. Further, the Activity stood at 0.3% in the data set with HL-60 [2]; 1.6% with HL-60 [5]; 0.3% in the data set on HL-60 [6]; 2.4% in the data set on HL-60 [9]; 18.6 g in data set [10]; 4.7% with HL-60 [11]. Further, the Activity in the data set on HL-60 [12] amounted to 3.7%. Also, the inhibition result in data set [3] is “inactive”. For the same compound, the outcome in the data set on HL-60 [4] and with HL-60 [13] was Active. In addition, the viability at 2 µM with HL-60 [8] is 93.6%.

Turning to `O=C(NCCSSCCNC(=O)/C(Cc1ccc(O)c(Br)c1)=N/O)/C(Cc1ccc(O)c(Br)c1)=N/O` [PSAMMAPLIN A], the inhibition entry (in data set [1]; on Histone deacetylase 1 [7]) was “Active” in each case. Also, the Activity turned out to be 3.7% in the data set with HL-60 [2]; 3.4% in the data set with HL-60 [5]; 3.9% with HL-60 [6]; 4.1% with HL-60 [9]; 26.7% in the data set with HL-60 [11]; 24.9% with HL-60 [12]. For the same compound, the inhibition entry in data set [3] was “inactive”. For the same compound, the result in the data set on HL-60 [4] and with HL-60 [13] was Active. Further, in the data set on HL-60 [8], the viability at 2 µM turned out to be 67.1%.

On to `O=C(CCNC(=O)/C(Cc1ccc(O)c(Br)c1)=N/O)NO`, for which the Activity in the data set on HL-60 [14] is 7.1%; with HL-60 [15] it was 21.9%. Moreover, the outcome with HL-60 [16] and with HL-60 [17] was Active. Further, the inhibition result (in data set [18]; at Histone deacetylase 1 [19]) was “Active” throughout.
